Measured values as given in ChEMBL document CHEMBL5712886, “Discovery and Characterization of GSK2801, a Selective Chemical Probe for the Bromodomains BAZ2A and BAZ2B” (J Med Chem, 2016).
Activity calls are given as the source filed them. The calls are words filed in the database; no cut-off is given here.

Assays:
[1] = target: ATPase family AAA domain-containing protein 2 (Homo sapiens) (UniProt Q6PL18); test: Binding affinity to biotinylated ATAD2 (unknown origin) expressed in Escherichia coli at 0.2 to 1 uM by Biolayer Interferometric analysis; conditions: dose 0.2-1 µM
In short: (§1)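 Bromodomains carrying a BirA biotin ligase targeting sequence, coexpressed with BirA in bacteria to give homogeneous in vivo biotin labelling, checked by mass spectrometry. Biotinylated proteins probed by biolayer interferometry with compound at two concentrations, 0.2 and 1.0 μM.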

[2] = target: T1, SWI/SNF-related matrix-associated actin-dependent regulator of chromatin subfamily A member 4 (Homo sapiens, UniProt P51532); test: Binding affinity to SMARCA4 in human HUT78 cell extract using GSK2801 affinity matrix by chemoproteomic competition binding assay; type: cell-free
T1 sequence (P51532 whole entry): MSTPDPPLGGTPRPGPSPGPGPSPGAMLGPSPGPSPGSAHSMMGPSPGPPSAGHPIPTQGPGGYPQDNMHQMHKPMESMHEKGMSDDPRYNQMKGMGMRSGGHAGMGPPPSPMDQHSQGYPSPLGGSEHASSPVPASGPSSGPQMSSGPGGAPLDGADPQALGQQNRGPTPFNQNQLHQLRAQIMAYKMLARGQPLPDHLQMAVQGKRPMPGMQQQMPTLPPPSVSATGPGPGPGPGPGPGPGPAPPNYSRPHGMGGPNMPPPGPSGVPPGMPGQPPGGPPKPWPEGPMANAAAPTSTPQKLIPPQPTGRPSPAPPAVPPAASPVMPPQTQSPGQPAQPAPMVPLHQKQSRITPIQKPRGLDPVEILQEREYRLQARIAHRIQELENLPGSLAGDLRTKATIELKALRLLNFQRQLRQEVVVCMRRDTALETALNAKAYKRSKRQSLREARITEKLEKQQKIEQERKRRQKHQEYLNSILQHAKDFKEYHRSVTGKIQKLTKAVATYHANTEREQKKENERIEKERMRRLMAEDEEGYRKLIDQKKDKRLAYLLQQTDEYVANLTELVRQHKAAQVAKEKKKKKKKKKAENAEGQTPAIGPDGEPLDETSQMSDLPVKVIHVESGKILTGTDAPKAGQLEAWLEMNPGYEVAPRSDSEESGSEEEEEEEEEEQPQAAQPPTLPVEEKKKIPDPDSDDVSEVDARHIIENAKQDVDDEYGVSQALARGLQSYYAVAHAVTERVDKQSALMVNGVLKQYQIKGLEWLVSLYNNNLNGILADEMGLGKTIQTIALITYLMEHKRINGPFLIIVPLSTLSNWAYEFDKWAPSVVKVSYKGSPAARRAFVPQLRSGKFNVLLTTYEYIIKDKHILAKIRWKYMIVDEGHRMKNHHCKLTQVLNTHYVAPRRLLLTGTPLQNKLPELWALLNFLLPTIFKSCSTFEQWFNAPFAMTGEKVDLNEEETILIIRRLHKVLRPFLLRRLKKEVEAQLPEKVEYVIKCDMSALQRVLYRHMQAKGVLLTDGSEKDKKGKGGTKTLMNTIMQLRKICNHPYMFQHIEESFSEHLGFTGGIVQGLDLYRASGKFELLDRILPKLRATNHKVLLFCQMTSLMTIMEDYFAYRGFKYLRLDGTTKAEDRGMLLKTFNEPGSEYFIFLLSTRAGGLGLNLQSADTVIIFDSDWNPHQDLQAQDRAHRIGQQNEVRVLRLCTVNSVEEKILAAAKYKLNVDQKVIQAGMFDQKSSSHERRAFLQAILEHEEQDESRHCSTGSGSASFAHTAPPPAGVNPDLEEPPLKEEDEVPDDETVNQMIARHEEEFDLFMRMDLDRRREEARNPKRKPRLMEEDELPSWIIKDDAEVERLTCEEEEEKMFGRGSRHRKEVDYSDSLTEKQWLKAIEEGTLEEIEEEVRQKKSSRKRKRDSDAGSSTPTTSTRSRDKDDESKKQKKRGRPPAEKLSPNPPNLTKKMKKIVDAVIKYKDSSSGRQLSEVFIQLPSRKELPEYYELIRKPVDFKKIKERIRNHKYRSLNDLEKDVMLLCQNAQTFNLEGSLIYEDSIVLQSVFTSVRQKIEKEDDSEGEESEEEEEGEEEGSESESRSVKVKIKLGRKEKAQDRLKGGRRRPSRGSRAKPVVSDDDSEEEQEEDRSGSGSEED

[3] = target: Bromodomain-containing protein 3 (Homo sapiens) (UniProt Q15059); test: Binding affinity to biotinylated BRD3 bromodomain-1 (unknown origin) expressed in Escherichia coli at 0.2 to 1 uM by Biolayer Interferometric analysis; conditions: dose 0.2-1 µM; in short: as §1
Sequence of Bromodomain-containing protein 3 (Homo sapiens) (Q15059 2-726 limits assumed): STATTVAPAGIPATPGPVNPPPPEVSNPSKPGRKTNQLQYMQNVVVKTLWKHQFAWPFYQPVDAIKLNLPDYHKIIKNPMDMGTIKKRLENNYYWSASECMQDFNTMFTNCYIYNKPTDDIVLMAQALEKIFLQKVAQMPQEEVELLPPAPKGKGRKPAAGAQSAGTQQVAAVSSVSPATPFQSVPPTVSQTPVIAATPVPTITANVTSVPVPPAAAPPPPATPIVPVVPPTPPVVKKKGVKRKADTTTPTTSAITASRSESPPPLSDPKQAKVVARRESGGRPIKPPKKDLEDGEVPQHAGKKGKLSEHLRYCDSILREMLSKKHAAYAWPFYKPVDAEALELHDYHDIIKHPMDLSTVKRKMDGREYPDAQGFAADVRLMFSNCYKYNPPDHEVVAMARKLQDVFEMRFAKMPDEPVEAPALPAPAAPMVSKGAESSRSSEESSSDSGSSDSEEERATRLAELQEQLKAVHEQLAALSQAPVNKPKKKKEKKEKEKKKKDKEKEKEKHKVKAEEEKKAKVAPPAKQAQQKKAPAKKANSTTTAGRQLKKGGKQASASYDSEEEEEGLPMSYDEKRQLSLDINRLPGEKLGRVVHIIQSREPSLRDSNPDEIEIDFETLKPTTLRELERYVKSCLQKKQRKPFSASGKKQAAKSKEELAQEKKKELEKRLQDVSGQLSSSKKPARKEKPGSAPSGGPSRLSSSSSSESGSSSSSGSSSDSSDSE

[4] = target: Transcription initiation factor TFIID subunit 1-like (Homo sapiens) (UniProt Q8IZX4); test: Binding affinity to biotinylated TAF1L bromodomain-1 (unknown origin) expressed in Escherichia coli at 0.2 to 1 uM by Biolayer Interferometric analysis; conditions: dose 0.2-1 µM; in short: as §1
[5] = target: Nucleosome-remodeling factor subunit BPTF (Homo sapiens) (UniProt Q12830); test: Binding affinity to biotinylated FALZ (unknown origin) expressed in Escherichia coli at 0.2 to 1 uM by Biolayer Interferometric analysis; conditions: dose 0.2-1 µM; in short: as §1
[6] = target: Protein polybromo-1 (Homo sapiens) (UniProt Q86U86); test: Binding affinity to biotinylated PB1 bromodomain-1 (unknown origin) expressed in Escherichia coli at 0.2 to 1 uM by Biolayer Interferometric analysis; conditions: dose 0.2-1 µM; in short: as §1
Sequence of Protein polybromo-1 (Homo sapiens) (Q86U86 whole entry): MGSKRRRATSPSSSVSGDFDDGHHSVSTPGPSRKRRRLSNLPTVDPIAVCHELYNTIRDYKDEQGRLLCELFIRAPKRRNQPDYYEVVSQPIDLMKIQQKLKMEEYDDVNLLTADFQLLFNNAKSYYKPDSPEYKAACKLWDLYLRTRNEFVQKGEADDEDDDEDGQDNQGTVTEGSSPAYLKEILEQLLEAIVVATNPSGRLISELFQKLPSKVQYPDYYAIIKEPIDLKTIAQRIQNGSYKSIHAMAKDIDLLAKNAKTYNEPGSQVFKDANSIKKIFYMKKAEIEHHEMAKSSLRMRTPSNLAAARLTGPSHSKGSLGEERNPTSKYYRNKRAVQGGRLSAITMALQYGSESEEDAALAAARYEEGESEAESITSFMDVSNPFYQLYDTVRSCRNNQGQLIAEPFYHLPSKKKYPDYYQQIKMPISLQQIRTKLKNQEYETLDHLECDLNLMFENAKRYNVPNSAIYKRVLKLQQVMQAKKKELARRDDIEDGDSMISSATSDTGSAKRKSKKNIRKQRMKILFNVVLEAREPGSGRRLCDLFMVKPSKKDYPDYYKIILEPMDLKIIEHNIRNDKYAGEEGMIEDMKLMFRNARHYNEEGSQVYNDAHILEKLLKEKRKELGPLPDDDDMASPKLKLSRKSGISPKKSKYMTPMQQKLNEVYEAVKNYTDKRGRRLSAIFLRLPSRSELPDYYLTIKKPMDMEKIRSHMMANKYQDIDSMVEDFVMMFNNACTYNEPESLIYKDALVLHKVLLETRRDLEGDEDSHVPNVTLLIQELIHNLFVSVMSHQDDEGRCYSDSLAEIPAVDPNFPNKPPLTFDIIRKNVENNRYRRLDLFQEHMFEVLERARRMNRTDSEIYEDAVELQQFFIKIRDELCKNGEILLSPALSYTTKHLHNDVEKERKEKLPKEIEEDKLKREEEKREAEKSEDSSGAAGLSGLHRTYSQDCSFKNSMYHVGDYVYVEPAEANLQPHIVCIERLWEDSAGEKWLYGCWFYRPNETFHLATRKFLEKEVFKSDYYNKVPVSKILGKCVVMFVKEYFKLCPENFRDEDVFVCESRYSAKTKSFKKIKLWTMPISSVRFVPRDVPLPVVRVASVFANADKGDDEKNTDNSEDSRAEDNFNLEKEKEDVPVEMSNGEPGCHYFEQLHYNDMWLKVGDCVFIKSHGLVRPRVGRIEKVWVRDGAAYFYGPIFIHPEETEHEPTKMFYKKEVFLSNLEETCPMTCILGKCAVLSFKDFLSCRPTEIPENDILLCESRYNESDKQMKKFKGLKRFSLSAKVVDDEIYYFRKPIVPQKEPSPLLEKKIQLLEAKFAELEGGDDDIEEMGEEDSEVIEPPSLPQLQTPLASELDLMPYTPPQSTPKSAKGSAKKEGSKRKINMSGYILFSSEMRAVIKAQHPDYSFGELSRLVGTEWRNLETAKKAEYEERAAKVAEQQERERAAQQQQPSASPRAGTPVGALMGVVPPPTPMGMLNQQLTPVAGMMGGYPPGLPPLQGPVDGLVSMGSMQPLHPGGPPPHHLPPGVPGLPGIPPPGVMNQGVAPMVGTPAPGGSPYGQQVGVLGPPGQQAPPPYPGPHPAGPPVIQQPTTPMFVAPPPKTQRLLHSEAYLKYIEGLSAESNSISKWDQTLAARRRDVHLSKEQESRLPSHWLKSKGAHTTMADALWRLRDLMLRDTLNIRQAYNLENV

[7] = target: Bromodomain and WD repeat-containing protein 1 (Homo sapiens) (UniProt Q9NSI6); test: Binding affinity to biotinylated WDR9 (unknown origin) expressed in Escherichia coli at 0.2 to 1 uM by Biolayer Interferometric analysis; conditions: dose 0.2-1 µM; in short: as §1
[8] = target: Bromodomain testis-specific protein (Homo sapiens) (UniProt Q58F21); test: Binding affinity to biotinylated BRDT bromodomain-1 (unknown origin) expressed in Escherichia coli at 0.2 to 1 uM by Biolayer Interferometric analysis; conditions: dose 0.2-1 µM; in short: as §1
[9] = target: Transcription intermediary factor 1-beta (Homo sapiens) (UniProt Q13263); test: Binding affinity to biotinylated TRIM28 (unknown origin) expressed in Escherichia coli at 0.2 to 1 uM by Biolayer Interferometric analysis; conditions: dose 0.2-1 µM; in short: as §1
[10] = target: Bromodomain-containing protein 7 (Homo sapiens) (UniProt Q9NPI1); test: Binding affinity to biotinylated BRD7 (unknown origin) expressed in Escherichia coli at 0.2 to 1 uM by Biolayer Interferometric analysis; conditions: dose 0.2-1 µM; in short: as §1
[11] = target: Peregrin (Homo sapiens) (UniProt P55201); test: Binding affinity to biotinylated BRPF1 bromodomain-1 (unknown origin) expressed in Escherichia coli at 0.2 to 1 uM by Biolayer Interferometric analysis; conditions: dose 0.2-1 µM; in short: as §1
[12] = target: T2, SWI/SNF-related matrix-associated actin-dependent regulator of chromatin subfamily A member 2 (Homo sapiens, UniProt P51531); test: Binding affinity to SMARCA2 in human HuT78 cell extract using GSK2801 affinity matrix by chemoproteomic competition binding assay; type: cell-free
[13] = target: Nuclear body protein SP140 (Homo sapiens) (UniProt Q13342); test: Binding affinity to biotinylated SP140 (unknown origin) expressed in Escherichia coli at 0.2 to 1 uM by Biolayer Interferometric analysis; conditions: dose 0.2-1 µM; in short: as §1
Sequence of Nuclear body protein SP140 (Homo sapiens) (Q13342 whole entry): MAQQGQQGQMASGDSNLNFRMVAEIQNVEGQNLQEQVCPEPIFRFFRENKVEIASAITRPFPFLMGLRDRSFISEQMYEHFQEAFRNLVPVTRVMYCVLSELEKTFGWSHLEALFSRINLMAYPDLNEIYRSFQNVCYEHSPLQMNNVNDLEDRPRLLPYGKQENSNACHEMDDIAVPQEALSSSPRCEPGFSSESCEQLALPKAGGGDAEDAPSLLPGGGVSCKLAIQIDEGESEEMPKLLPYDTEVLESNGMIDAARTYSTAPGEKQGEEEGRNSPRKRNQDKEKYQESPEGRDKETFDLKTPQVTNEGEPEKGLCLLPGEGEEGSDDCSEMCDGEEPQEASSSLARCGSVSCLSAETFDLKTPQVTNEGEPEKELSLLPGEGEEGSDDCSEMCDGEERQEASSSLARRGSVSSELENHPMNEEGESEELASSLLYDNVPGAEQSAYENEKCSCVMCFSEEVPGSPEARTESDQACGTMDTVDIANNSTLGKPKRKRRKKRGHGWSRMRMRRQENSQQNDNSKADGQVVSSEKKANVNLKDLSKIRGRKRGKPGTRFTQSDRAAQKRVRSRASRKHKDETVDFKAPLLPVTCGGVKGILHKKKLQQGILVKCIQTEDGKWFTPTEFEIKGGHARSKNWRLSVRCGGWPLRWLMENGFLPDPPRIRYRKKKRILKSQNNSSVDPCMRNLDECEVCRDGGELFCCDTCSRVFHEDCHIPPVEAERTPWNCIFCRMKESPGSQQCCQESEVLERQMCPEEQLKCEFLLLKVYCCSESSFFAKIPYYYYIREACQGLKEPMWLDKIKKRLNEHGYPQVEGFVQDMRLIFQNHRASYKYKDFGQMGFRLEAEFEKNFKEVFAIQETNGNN

[14] = target: T1, SWI/SNF-related matrix-associated actin-dependent regulator of chromatin subfamily A member 4; test: Binding affinity to biotinylated SMARCA4 (unknown origin) expressed in Escherichia coli at 0.2 to 1 uM by Biolayer Interferometric analysis; conditions: dose 0.2-1 µM; in short: as §1
[15] = target: Histone acetyltransferase KAT2A (Homo sapiens) (UniProt Q92830); test: Binding affinity to biotinylated GCN5L2 (unknown origin) expressed in Escherichia coli at 0.2 to 1 uM by Biolayer Interferometric analysis; conditions: dose 0.2-1 µM; in short: as §1
[16] = target: CREB-binding protein (Homo sapiens) (UniProt Q92793); test: Binding affinity to biotinylated CREBBP (unknown origin) expressed in Escherichia coli at 0.2 to 1 uM by Biolayer Interferometric analysis; conditions: dose 0.2-1 µM; in short: as §1
[17] = target: Protein polybromo-1 (Homo sapiens) (UniProt Q86U86); test: Binding affinity to biotinylated PB1 bromodomain-2 (unknown origin) expressed in Escherichia coli at 0.2 to 1 uM by Biolayer Interferometric analysis; conditions: dose 0.2-1 µM; in short: as §1
[18] = target: T2, SWI/SNF-related matrix-associated actin-dependent regulator of chromatin subfamily A member 2; test: Binding affinity to biotinylated SMARCA2 (unknown origin) expressed in Escherichia coli at 0.2 to 1 uM by Biolayer Interferometric analysis; conditions: dose 0.2-1 µM; in short: as §1
[19] = target: Bromodomain and WD repeat-containing protein 3 (Homo sapiens) (UniProt Q6RI45); test: Binding affinity to biotinylated BRWD3 bromodomain-2 (unknown origin) expressed in Escherichia coli at 0.2 to 1 uM by Biolayer Interferometric analysis; conditions: dose 0.2-1 µM; in short: as §1
[20] = target: Bromodomain-containing protein 3 (Homo sapiens) (UniProt Q15059); test: Binding affinity to biotinylated BRD3 bromodomain-2 (unknown origin) expressed in Escherichia coli at 0.2 to 1 uM by Biolayer Interferometric analysis; conditions: dose 0.2-1 µM; in short: as §1
[21] = target: T3, Bromodomain-containing protein 9 (Homo sapiens) (UniProt Q9H8M2); test: Binding affinity to biotinylated BRD9 (unknown origin) expressed in Escherichia coli at 0.2 to 1 uM by Biolayer Interferometric analysis; conditions: dose 0.2-1 µM; in short: as §1
T3 sequence (whole entry): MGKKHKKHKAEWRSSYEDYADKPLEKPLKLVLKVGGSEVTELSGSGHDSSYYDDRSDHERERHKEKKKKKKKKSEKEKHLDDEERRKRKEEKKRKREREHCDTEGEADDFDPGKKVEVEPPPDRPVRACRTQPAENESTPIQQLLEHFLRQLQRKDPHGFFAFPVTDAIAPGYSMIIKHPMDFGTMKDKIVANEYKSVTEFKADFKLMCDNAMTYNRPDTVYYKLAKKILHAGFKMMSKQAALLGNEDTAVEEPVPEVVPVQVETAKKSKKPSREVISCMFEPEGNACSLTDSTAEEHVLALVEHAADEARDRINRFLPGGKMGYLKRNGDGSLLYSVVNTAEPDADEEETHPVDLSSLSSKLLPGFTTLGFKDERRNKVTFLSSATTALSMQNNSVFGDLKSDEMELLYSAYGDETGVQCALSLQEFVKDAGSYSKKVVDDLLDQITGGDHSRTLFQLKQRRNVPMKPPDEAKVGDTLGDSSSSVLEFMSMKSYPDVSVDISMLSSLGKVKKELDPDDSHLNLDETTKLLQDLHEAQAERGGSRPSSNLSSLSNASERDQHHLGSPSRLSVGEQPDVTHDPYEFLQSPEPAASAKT

[22] = target: Protein polybromo-1 (Homo sapiens) (UniProt Q86U86); test: Binding affinity to biotinylated PB1 bromodomain-6 (unknown origin) expressed in Escherichia coli at 0.2 to 1 uM by Biolayer Interferometric analysis; conditions: dose 0.2-1 µM; in short: as §1

For `CCCOc1ccn2c(C(C)=O)cc(-c3cccc(OC)c3)c2c1`, the Activity [1] was “inactive”, the Kd [2] was 15.8 µM and the Activity [3] was “inactive”. For the same molecule, the Activity [4] was “inactive”, the Activity [5] was “inactive” and the Activity [6] was “inactive”. For the same molecule, the Activity [7] was “inactive”, the Activity [8] was “inactive” and the Activity [9] was “inactive”. For the same molecule, the Activity [10] was “inactive”, the Activity [11] was “inactive” and the Kd [12] was 15.8 µM. The Activity [13] was “inactive”, the Activity [14] was “inactive” and the Activity [15] was “inactive”. The Activity [16] was “inactive”, the Activity [17] was “inactive” and the Activity [18] was “inactive”. For the same molecule, the Activity [19] was “inactive”, the Activity [20] was “inactive” and the Activity [21] was “Active”. The Activity [22] was “inactive”.
